Results taken from ChEMBL document CHEMBL1944537, “6-Nitrobenzimidazole derivatives: potential phosphodiesterase inhibitors: synthesis and structure-activity relationship” (Bioorg Med Chem, 2012).

Assays:
Bothrops atrox = test: (§1) Inhibition of Bothrops atrox venom phosphodiesterase-1 assessed as conversion of […] p-nitrophenol using bis(p-nitropheny1) phosphate as substrate preincubated for 30 mins by spectrophotometric analysis; set-up: concentration or dose not given beside the values
Outline: (§2)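 Crude dried snake venom as enzyme source, 0.000742 U/well, in 33 mM Tris-HCl pH 8.8 with 30 mM magnesium acetate. Substrate 0.33 mM bis(p-nitrophenyl) phosphate. Enzyme and test sample pre-incubated 30 min, then p-nitrophenol release followed as OD/min at 410 nm, 37 °C, on a microtitre plate reader. EDTA positive control. Run in triplicate; IC50 determined.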

[1] = as §1; outline: as §2

| Compound | inhibition (Bothrops atrox) [%] | IC50 [1] [µM] |
| --- | --- | --- |
| COc1cccc(-c2nc3ccc([N+](=O)[O-])cc3[nH]2)c1O | < 50 |  |
| O=C(O)CN(CCN(CC(=O)O)CC(=O)O)CC(=O)O [EDETIC ACID] |  | 274 |
| O=[N+]([O-])c1ccc2nc(-c3ccc(Br)cc3)[nH]c2c1 | < 50 |  |
| O=[N+]([O-])c1ccc2nc(-c3cccc(O)c3O)[nH]c2c1 |  | 1.5 |
| Cc1ccc(-c2nc3cc([N+](=O)[O-])ccc3[nH]2)cc1 | < 50 |  |
| O=[N+]([O-])c1ccc2[nH]c(-c3ccccc3)nc2c1 | < 50 |  |
| COc1ccc(-c2nc3cc([N+](=O)[O-])ccc3[nH]2)cc1OC |  | 63.1 |
| O=[N+]([O-])c1ccc2nc(-c3ccc(O)c(O)c3O)[nH]c2c1 |  | 10.5 |
| O=[N+]([O-])c1ccc2nc(-c3ccsc3)[nH]c2c1 | < 50 |  |
| O=[N+]([O-])c1ccc2nc(-c3ccc(O)c(O)c3)[nH]c2c1 |  | 5.7 |
| O=[N+]([O-])c1ccc2nc(-c3ccc(Cl)c(Cl)c3)[nH]c2c1 | < 50 |  |
| O=[N+]([O-])c1ccc2nc(-c3c(O)cc(O)cc3O)[nH]c2c1 |  | 6.4 |
| O=[N+]([O-])c1ccc2[nH]c(-c3ccc(Cl)cc3)nc2c1 |  | 120 |
| O=[N+]([O-])c1ccc2[nH]c(-c3ccncc3)nc2c1 | < 50 |  |
| O=[N+]([O-])c1ccc2nc(-c3ccccc3F)[nH]c2c1 | < 50 |  |
| O=[N+]([O-])c1ccc2nc(-c3ccc(Cl)cc3Cl)[nH]c2c1 | < 50 |  |

| Compound | inhibition (Bothrops atrox) [%] | IC50 [1] [µM] |
| --- | --- | --- |
| O=[N+]([O-])c1ccc2nc(-c3cc(Cl)ccc3O)[nH]c2c1 | < 50 |  |
| O=[N+]([O-])c1ccc2nc(-c3cccc4cc5ccccc5cc34)[nH]c2c1 | < 50 |  |
| O=[N+]([O-])c1ccc2nc(-c3ccc(O)cc3O)[nH]c2c1 |  | 11.5 |
| CN(C)c1ccc(-c2nc3ccc([N+](=O)[O-])cc3[nH]2)cc1 | < 50 |  |
| O=[N+]([O-])c1ccc2nc(-c3cc(Br)cc(Br)c3O)[nH]c2c1 | < 50 |  |
| O=[N+]([O-])c1ccc2nc(-c3ccccc3Cl)[nH]c2c1 | < 50 |  |
| O=[N+]([O-])c1ccc2nc(-c3ccccc3O)[nH]c2c1 | < 50 |  |
| O=[N+]([O-])c1ccc2nc(-c3cccc4c3ccc3ccccc34)[nH]c2c1 | < 50 |  |
| O=[N+]([O-])c1ccc2nc(-c3cc(Cl)cc(Cl)c3O)[nH]c2c1 |  | 294 |
| O=[N+]([O-])c1ccc2nc(-c3cc(O)ccc3O)[nH]c2c1 | < 50 |  |
| O=[N+]([O-])c1ccc(Cl)c(-c2nc3ccc([N+](=O)[O-])cc3[nH]2)c1 | < 50 |  |
| O=[N+]([O-])c1ccc(-c2nc3cc([N+](=O)[O-])ccc3[nH]2)cc1 |  | 153 |
| CSc1ccc(-c2nc3ccc([N+](=O)[O-])cc3[nH]2)cc1 | < 50 |  |
| CCOc1cccc(-c2nc3ccc([N+](=O)[O-])cc3[nH]2)c1O | < 50 |  |
| O=[N+]([O-])c1ccc2nc(-c3ccc(O)cc3)[nH]c2c1 |  | 2.4 |
